PG9 Ab binder: small molecules binding HIV-1 gp120 antibody PG9. AID 624416. inhibition, % at 6.7 µM. TR-FRET gp120-PG9 antibody binding. 0.43% of 360,000 active; in the data active = inhibition above about 8.5%
NR1D1 modulator: modulators of human Rev-erb alpha DNA binding; P20393; AID 1259318; 0.79% of 370,000 active; Rev-erbα–FITC-DNA binding, fluorescence polarization, 90 min; activity, % at 10 µM;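 active = activity above about 14%, limit read from the data; passing the limit was not always enough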;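 also: 0% = DMSO wells with 35 nM protein and 100% = DMSO wells with 750 nM protein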
NR2E3 ag-1: activates human photoreceptor nuclear receptor NR2E3. Q9Y5X4. GST-NR2E3/biotin-RetCOR TR-FRET, 1536-well. inhibition of corepressor binding, % at 4.78 µM. 0.12% of 320,000 active;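 active = percent inhibition above the cutoff of mean plus 3 SD of all tested compounds, set per screening campaign, cut at about 20% in these data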;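 also: 0% = DMSO wells and 100% = biotin wells as full block of FRET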
Target sequence (Q9Y5X4 whole entry, looked up): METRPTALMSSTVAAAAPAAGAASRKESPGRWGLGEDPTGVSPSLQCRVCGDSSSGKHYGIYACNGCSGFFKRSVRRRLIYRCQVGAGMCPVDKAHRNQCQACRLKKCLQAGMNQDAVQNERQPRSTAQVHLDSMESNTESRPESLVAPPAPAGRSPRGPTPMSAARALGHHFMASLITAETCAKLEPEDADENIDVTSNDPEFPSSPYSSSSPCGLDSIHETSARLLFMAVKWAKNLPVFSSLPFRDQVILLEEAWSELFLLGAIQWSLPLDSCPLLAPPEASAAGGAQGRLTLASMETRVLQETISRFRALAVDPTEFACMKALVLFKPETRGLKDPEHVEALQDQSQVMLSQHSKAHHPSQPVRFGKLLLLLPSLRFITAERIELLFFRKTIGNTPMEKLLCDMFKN
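System: GST-tagged NR2E3 plus biotinylated RetCOR corepressor; Buffer or medium: pH 7.5 Tris-based buffer; Probe or stimulus: RetCOR corepressor, biotinylated, 7 nM; Doses: compound at 4.8 µM, single dose; Schedule: 5 h incubation at 4 °C; Technique: time-resolved FRET; Evaluation: percent inhibition of TR-FRET ratio; Replication: one well per compound, singlicate testing.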
NR2E3 ag-2: activates human NR2E3 receptor; Q9Y5X4; CHO-S Gal4-NCOR/VP16-NR2E3 two-hybrid, luciferase; inhibition of corepressor binding, % at 3.98 µM; 0.35% of 360,000 active; AID 602229;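 active = inhibition above the mean of all tested compounds plus 3 SD, cut at about 70% in these data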;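 also: 0% = DMSO with NR2E3 transfected cells and 100% = cells lacking NR2E3 construct; higher means lower luciferase signal from less NR2E3 corepressor binding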
GalR3 antag: blocks the human galanin receptor 3 | O60755 | HEK293 GalR3-CNG cAMP membrane potential fluorescence; galR3 body fused to GalR1 C-terminus | inhibition, % at 3 µM | 0.44% of 360,000 active | AID 651719;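 active = inhibition above the screen-wide average plus 3 SD, cut at about 13% in these data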;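 also: forskolin and galanin both at EC90 stimulate the cells; cAMP rise reported by CNG channel membrane potential dye signal; 0% = forskolin plus galanin with DMSO and 100% = forskolin alone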
NR2E3 ag confirm: NR2E3 (human) agonism, confirmation. AID 2379. activation (reported as inhibition), % at 3.98 µM. cell-free NR2E3 corepressor release, TR-FRET, 5 h. 39% of 360 active. shares compounds with NR2E3 ag-1; in the data active = activation above about 20%
PPARg-NCOR2 ctr: releases PPARgamma from NCOR2 in NR2E3 counter-screen; shares compounds with NR2E3 ag-1; TR-FRET PPARg-NCOR2 coregulator interaction, biochemical; inhibition, % at 3.98 µM; 45% of 360 active; AID 504787; in the data active = inhibition above about 20%;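 also: 0% = DMSO vehicle and 100% = wells without protein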
PG9 bind confirm: confirmation of small molecules binding HIV-1 gp120 antibody PG9. AID 651571. shares compounds with PG9 Ab binder. 90% of 1,500 active. TR-FRET PG9 antibody binding, biochemical. inhibition, % at 6.7 µM; in the data active = inhibition above about 9%
PGV04 counter: PGV04 control antibody binding, counter-screen. shares compounds with PG9 Ab binder. TR-FRET PGV04 antibody-gp120 binding, biochemical. inhibition, % at 6.7 µM. 95% of 1,500 active. AID 651604; in the data active = inhibition above about 9.5%
* = called active by the depositor; / = not tested or not shown. An excerpt weighted towards active compounds, which were near 1.8% of everything screened.

SMILES | PG9 Ab binder | NR1D1 modulator | NR2E3 ag-1 | NR2E3 ag-2 | GalR3 antag | NR2E3 ag confirm | PPARg-NCOR2 ctr | PG9 bind confirm | PGV04 counter
C=CCN1[C@H](Cc2ccccc2)COc2cccc(N3CCSCC3)c2S1(=O)=O | / | -1 | / | / | / | / | / | / | /
O=C(C1=C(O)C(=O)N(CCN2CCOCC2)C1c1cccc(Br)c1)c1cc2ccccc2o1 (centres undefined) | 23* | -2 | 35* | -21 | -10 | 52* | 57* | 34* | 43*
COc1ccc(C2Nc3ccccc3C(=O)N2c2ccccc2)cc1Cn1cc([N+](=O)[O-])cn1 (centres undefined) | -2 | -2 | 1 | -60 | -4 | / | / | / | /
CCCN1C(=O)c2[nH]nc(-c3ccccc3)c2C1c1ccc(F)cc1 (centres undefined) | -1 | 2 | / | / | -6 | / | / | / | /
Cn1c(=S)[nH]c2c(c1=O)C(C)(C)Cc1ccccc1-2 | 17* | -5 | 39* | 15 | -2 | 41* | 35* | 11* | 11*
COC(=O)c1ccccc1NC(=S)NC(=O)c1ccccc1 | 0 | -2 | 4 | 33 | -2 | / | / | / | /
CC1CCCN(C(=O)CSc2cnc3ccccc3n2)C1 (centres undefined) | 30* | 4 | 48* | -56 | -7 | 14 | 11 | 35* | 39*
COc1ccc2[nH]cc(C=O)c2c1 | 0 | -4 | 1 | -3 | -2 | / | / | / | /
CCCCCCCCCCCCCCCC(=O)OC[C@H](NC(=O)C(Cl)Cl)[C@H](O)c1ccc([N+](=O)[O-])cc1 | / | 5 | / | / | / | / | / | / | /
O=C1C(=O)N(Cc2cccnc2)C(c2cccc(Br)c2)/C1=C(/O)c1ccc2c(c1)OCO2 (centres undefined) | 37* | 6 | 47* | -5 | -2 | 27* | 31* | 39* | 46*
C[C@H]1[C@@H](NCc2cccs2)CC[C@@]23CCCN2C(=O)CCC[C@@H]13 | / | -2 | / | / | / | / | / | / | /
C[C@H]1[C@@H](N(C)C)CC[C@@]23CCCN2C(=O)CCC[C@@H]13 | / | -3 | / | / | / | / | / | / | /
NC(=O)[C@H]1OC(O)[C@H](O)[C@@H](O)[C@@H]1O (some centres undefined) | / | 4 | / | / | / | / | / | / | /
CCN1CCCC1CNC(=O)c1cc2c(C)nc3ccccc3c2o1 (centres undefined) | -1 | 1 | -1 | 17 | -3 | / | / | / | /
COc1ccc(S[C@]2(C(=O)N3CCOCC3)CC(=O)N(c3ccc(C#N)cc3)[C@@H]2c2ccc(OC)cc2)cc1 | / | -5 | / | / | / | / | / | / | /
CCOC(=O)/C(C#N)=C1/C=C(C)NC(c2ccccc2O)=N1 | 24* | 1 | 23* | 20 | -8 | 13 | 10 | 27* | 34*
N#C/C(=C1/SC[C@@H](c2ccc(Cl)cc2Cl)S1)n1ccnc1 | / | 1 | / | / | / | / | / | / | /
CC(C)OC(=O)c1ccc(NC(=O)c2cccc(-n3cnnn3)c2)cc1 | -1 | 0 | 3 | 4 | -5 | / | / | / | /
CCN(CC)CCN1C(=O)C(O)=C(C(=O)c2cc3ccccc3o2)C1c1cccnc1 (centres undefined) | 24* | 4 | 28* | -27 | 0 | 27* | 28* | 36* | 46*
O=S(=O)(Nc1cccnc1)c1ccc(Br)c2ccccc12 | 15* | 5 | 30* | 14 | -2 | 17 | 21* | 24* | 30*
COc1ccc2c(c1OC)CN1CCc3cc4c(cc3[C@@H]1[C@@H]2O)OCO4 | / | / | 1 | -2 | / | / | / | / | /
Cc1cccc(-n2c(=S)[nH]c3c(oc4ccccc43)c2=O)c1 | 16* | -1 | 37* | -9 | -3 | 35* | 25* | 7 | 9.4*
Cc1cc(SCC(=O)NC2CCCC2)nc2ccccc12 | 16* | 4 | 22* | -10 | -10 | 8 | 5 | 31* | 44*
CC1(C)C2CCC1(C)C(O)C2 (centres undefined) | / | 0 | / | / | / | / | / | / | /
N=c1ccn2c(n1)O[C@@H]1[C@@H](O)[C@H](CO)O[C@@H]12 | / | -6 | / | / | / | / | / | / | /
SMILES | PG9 Ab binder | NR1D1 modulator | NR2E3 ag-1 | NR2E3 ag-2 | GalR3 antag | NR2E3 ag confirm | PPARg-NCOR2 ctr | PG9 bind confirm | PGV04 counter
O=C(C1=C(O)C(=O)N(CCc2ccccc2)C1c1ccncc1)c1cc2ccccc2o1 (centres undefined) | 19* | -5 | 34* | -9 | -5 | 31* | 31* | 30* | 40*
C=CCOc1ccc(C2C(C(=O)c3ccc(C)o3)=C(O)C(=O)N2Cc2cccnc2)cc1 (centres undefined) | 11* | -4 | 20* | -1 | -7 | 5 | 5 | 27* | 31*
CC(C)Cc1c2c([nH]c(=S)c1C#N)CCCC2 | 15* | -4 | 38* | -5 | 3 | 34* | 36* | 6 | 6
CCN(CC(=O)NC(C)C)Cc1nc2c(Br)cc(Br)cc2c(=O)[nH]1 | 23* | 5 | 55* | -27 | 3 | 56* | 48* | 40* | 52*
O=C(C1=C(O)C(=O)N(CCCN2CCOCC2)C1c1ccccn1)c1cc2ccccc2o1 (centres undefined) | 15* | -2 | 34* | -8 | 10 | 16 | 22* | 19* | 25*
Cc1cc(C)c(OCC(=O)Nc2ccc3c(c2)OCO3)cc1C | 18* | 7 | 29* | -5 | -5 | 12 | 18 | 20* | 24*
Cc1cc(N2C(=O)C(O)=C(C(=O)c3cc4ccccc4o3)C2c2cccs2)no1 (centres undefined) | 9.3* | 0 | 24* | 13 | -9 | 31* | 34* | 28* | 46*
COc1cc(/C=C2\CC/C(=C\c3cc(OC)c(OC)c(OC)c3)C2=O)cc(OC)c1OC | -2 | -5 | 0 | -4 | -5 | / | / | / | /
C/C(=C(/CCOC(=O)C(C)C)SS/C(CCOC(=O)C(C)C)=C(\C)N(C=O)Cc1cnc(C)nc1N)N(C=O)Cc1cnc(C)nc1N | / | 3 | / | / | / | / | / | / | /
COc1ccccc1-c1csc2ncnc(Sc3nnnn3C)c12 | 0 | 0 | 2 | -9 | -6 | / | / | / | /
Cc1cc(N2C(=O)C(O)=C(C(=O)c3ccco3)C2c2ccccc2F)no1 (centres undefined) | 10* | -4 | 28* | -17 | -8 | 12 | 13 | 9.8* | 28*
Cc1nc2ccccc2nc1SCC(=O)N1CCC(C)CC1 | 38* | 3 | 22* | 15 | -3 | 13 | 16 | 34* | 42*

Compound activity deposited in PubChem by several laboratories.
